The values that follow come from ChEMBL document CHEMBL3286242, “Design, synthesis and biological evaluation of arylcinnamide hybrid derivatives as novel anticancer agents” (Eur J Med Chem, 2014).

One assay has as its system Jurkat. Briefly: Cytotoxicity against human Jurkat cells assessed as growth inhibition after 72 hrs by MTT assay. In kind it is functional, cell-based. On the technique in general: Tetrazolium assays rely on reduction of a dye to a coloured formazan, in cell work by metabolically active cells.
The test system of another assay is HeLa. Briefly: Cytotoxicity against human HeLa cells assessed as growth inhibition after 72 hrs by MTT assay. The format is functional, cell-based.
For a further assay, the system named is MCF7. Briefly: Cytotoxicity against human MCF7 cells assessed as growth inhibition after 72 hrs by MTT assay. The format is functional, cell-based. The settings on record: MCF7, 72 h.
In another assay the test system is CCRF-CEM. Briefly: Cytotoxicity against human CEM cells assessed as growth inhibition after 72 hrs by MTT assay. The format is functional, cell-based.
A further assay concerns LoVo. Briefly: Cytotoxicity against human LoVo cells assessed as growth inhibition after 72 hrs by MTT assay. In kind it is functional, cell-based.
Assay [1] can be described thus: Cytotoxicity against human SEM cells assessed as growth inhibition after 72 hrs by MTT assay. The format is functional, cell-based.
Another assay has as its system HT-29. Briefly: Cytotoxicity against human HT-29 cells assessed as growth inhibition after 72 hrs by MTT assay. In kind it is functional, cell-based. The following applies: HT-29, 72 h.
The target of the next assay is Tubulin (Bos taurus) (UniProt Q6B856+Q862L2+Q862F3). Briefly: Inhibition of bovine brain tubulin polymerization at 20 uM by turbidimetry. The method in brief: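 Purified bovine brain tubulin (10 μM) preincubated with compound in glutamate buffer at 30 °C, cooled to 0 °C, GTP added, then warmed to 30 °C in cuvettes; assembly followed turbidimetrically; concentrations up to 20 μM.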

Assay [2] can be described thus: Cytotoxicity against human CEM/VBL100 cells assessed as growth inhibition after 72 hrs by MTT assay. The format is functional, cell-based. The settings on record: CEM/VBL100, 72 h.

The source made the active and inactive calls. No cut-off for these calls is given here.

Turning to `C=C(Br)C(=O)Nc1cccc(/C=C/C(=O)Nc2cc(OC)cc(OC)c2)c1`, the IC50 (as a rule, the midpoint of a concentration-inhibition curve) was 980 nM with Jurkat; 2200 nM in the assay on HeLa; 3000 nM in the assay with MCF7; 11 nM in the assay on CCRF-CEM; 1210 nM with LoVo; 40 nM in [1]. In addition, the 50% inhibitory concentration (IC50) in the assay on HT-29 came to 3600 nM.

With `C=C(Br)C(=O)Nc1cccc(/C=C/C(=O)Nc2ccc(F)c(F)c2)c1`, the IC50 in the assay on Jurkat was found to be 550 nM; in the assay on HeLa, 1900 nM; in the assay on MCF7, 2690 nM; with CCRF-CEM, 13 nM; in the assay with LoVo it was 540 nM; in assay [1] it was 90 nM. The IC50 in the assay on HT-29 came out at 8700 nM. In addition, the inhibition entry on Tubulin (Bos taurus) was “inactive”.

Consider `C=C(Br)C(=O)Nc1ccc(/C=C/C(=O)Nc2ccc(OC)cc2)cc1`, for which the IC50 turned out to be 1400 nM in the assay with Jurkat; 1600 nM with HeLa; 3000 nM in the assay on MCF7; 22 nM in the assay on CCRF-CEM; 60 nM in the assay on LoVo; 80 nM in assay [1]. In addition, in the assay with HT-29, the IC50 is 3100 nM.

Take `C=C(Br)C(=O)Nc1cccc(/C=C/C(=O)Nc2ccc(Cl)cc2)c1`: the IC50 came out at 2600 nM in the assay with Jurkat; 2800 nM in the assay on HeLa; 11000 nM with MCF7; 460 nM with CCRF-CEM; 5900 nM in the assay with LoVo; 1190 nM in assay [1]. For the same molecule, the IC50 in the assay on HT-29 is 7900 nM.

On to `C=C(Br)C(=O)Nc1cccc(/C=C/C(=O)Nc2ccc(OC)c(OC)c2)c1`, for which the 50% inhibitory concentration (IC50) with Jurkat turned out to be 190 nM; with HeLa, 560 nM; in the assay with MCF7, 2800 nM; with CCRF-CEM, 21 nM; in the assay on LoVo, 150 nM; in assay [1], 3 nM. Moreover, the IC50 with HT-29 was 1900 nM. In addition, at Tubulin (Bos taurus), the inhibition entry was “inactive”.

With `C=C(Br)C(=O)Nc1cccc(/C=C/C(=O)Nc2ccc(OC)cc2)c1`, the IC50 in the assay on Jurkat is 470 nM; in the assay on HeLa it was 790 nM; in the assay with MCF7 it was 2500 nM; in the assay on CCRF-CEM, 26 nM; in the assay with LoVo it was 550 nM; in assay [1] it was 70 nM. In addition, the IC50 in the assay with HT-29 is 2300 nM. The inhibition result at Tubulin (Bos taurus) is “inactive”.

Turning to `COc1cc(NC(=O)/C=C/c2cccc(OCc3ccccc3)c2)cc(OC)c1OC`, the IC50 with Jurkat was determined as 3500 nM; with HeLa it was 2200 nM; with MCF7, 2400 nM; in the assay with CCRF-CEM it was 17300 nM; with LoVo, 21700 nM; in assay [1] it was 8500 nM. In addition, the IC50 with HT-29 was 3600 nM.

As for `COc1cc(NC(=O)/C=C/c2cccc(N)c2)cc(OC)c1OC`, the IC50 was 43300 nM in the assay with Jurkat; 53100 nM in the assay on HeLa; 55400 nM in the assay with MCF7; 40900 nM with CCRF-CEM; 45200 nM in the assay with LoVo; 2810 nM in assay [1]. For the same molecule, in the assay on HT-29, the IC50 was 63100 nM.

In the case of `C=C(Br)C(=O)Nc1cccc(/C=C/C(=O)Nc2ccc(SC(F)(F)F)cc2)c1`, the IC50 came to 30100 nM in the assay with Jurkat; 19000 nM in the assay on HeLa; 30100 nM in the assay on MCF7; 15300 nM in the assay on CCRF-CEM; 29300 nM in the assay with LoVo; 12700 nM in assay [1]. Moreover, in the assay on HT-29, the IC50 is 39800 nM.

With `C=C(Br)C(=O)Nc1cccc(/C=C/C(=O)Nc2cccc3ccccc23)c1`, the IC50 worked out at 680 nM in the assay on Jurkat; 1400 nM in the assay on HeLa; 2800 nM in the assay with MCF7; 1800 nM in the assay on CCRF-CEM; 1160 nM in the assay with LoVo; 830 nM in [1]. Moreover, in the assay with HT-29, the IC50 turned out to be 6500 nM.

With `C=C(Br)C(=O)Nc1cccc(/C=C/C(=O)Nc2ccc(C)cc2)c1`, the IC50 came out at 240 nM with Jurkat; 1500 nM in the assay with HeLa; 2500 nM with MCF7; 270 nM in the assay on CCRF-CEM; 1500 nM in the assay with LoVo; 190 nM in assay [1]. For the same molecule, the IC50 in the assay with HT-29 came out at 1200 nM.

For the molecule `C=C(Br)C(=O)Nc1cccc(/C=C/C(=O)NCc2ccc(C)cc2)c1`, the IC50 in the assay on Jurkat amounted to 740 nM; with HeLa, 1700 nM; in the assay with MCF7, 2200 nM; in the assay with CCRF-CEM, 550 nM; in the assay on LoVo, 1900 nM; in assay [1], 1300 nM. Further, in the assay on HT-29, the IC50 came to 2700 nM.

In the case of `C=C(Br)C(=O)Nc1cccc(/C=C/C(=O)Nc2ccccc2)c1`, the IC50 in the assay with Jurkat was 5000 nM; in the assay with HeLa, 7300 nM; in the assay with MCF7 it was 27300 nM; in the assay with CCRF-CEM it was 190 nM; in the assay on LoVo, 3900 nM; in assay [1] it was 1100 nM. For the same molecule, the IC50 with HT-29 was 16600 nM.

On to `C=C(Br)C(=O)Nc1cccc(/C=C/C(=O)Nc2cccc(F)c2)c1`, for which the concentration for half-maximal inhibition (IC50) with Jurkat was 1000 nM; with HeLa it was 1200 nM; in the assay on MCF7 it was 3300 nM; with CCRF-CEM, 26000 nM; in the assay on LoVo it was 1000 nM; in [1], 620 nM. In addition, the IC50 in the assay on HT-29 came out at 4600 nM.

Consider `COc1cccc2c1C(=O)c1c(O)c3c(c(O)c1C2=O)C[C@@](O)(C(=O)CO)C[C@@H]3O[C@H]1C[C@H](N)[C@H](O)[C@H](C)O1` [DOXORUBICIN], for which the IC50 in the assay on LoVo came to 90 nM.

With `C=C(Br)C(=O)Nc1cccc(/C=C/C(=O)Nc2cc(OC)c(OC)c(OC)c2)c1`, the IC50 with Jurkat came out at 290 nM; with HeLa, 880 nM; with MCF7, 1800 nM; in the assay with CCRF-CEM it was 59 nM; with LoVo it was 140 nM; in assay [1], 18 nM. Moreover, the IC50 with HT-29 is 2300 nM. Further, the inhibition result at Tubulin (Bos taurus) is “inactive”.

With `C=C(Br)C(=O)Nc1cccc(/C=C/C(=O)Nc2ccc(F)cc2)c1`, the IC50 in the assay on Jurkat worked out at 6200 nM; in the assay with HeLa, 16800 nM; with MCF7 it was 13600 nM; in the assay with CCRF-CEM it was 16600 nM; in the assay on LoVo it was 4800 nM; in assay [1], 8400 nM. The IC50 in the assay with HT-29 came out at 36600 nM.

In the case of `C=C(Br)C(=O)Nc1cccc(/C=C/C(=O)Nc2ccc(OCC)cc2)c1`, the IC50 with Jurkat was 930 nM; with HeLa, 2000 nM; in the assay on MCF7, 5500 nM; in the assay on CCRF-CEM it was 98 nM; with LoVo, 850 nM; in assay [1], 180 nM. Besides, the 50% inhibitory concentration (IC50) in the assay with HT-29 amounted to 3400 nM.

With `COc1cccc(/C=C/C(=O)Nc2cc(OC)c(OC)c(OC)c2)c1`, the IC50 is 12500 nM in the assay with Jurkat; 16500 nM in the assay with HeLa; 27000 nM with MCF7; 23400 nM with CCRF-CEM; 43000 nM with LoVo; 18200 nM in [1]. Besides, in the assay with HT-29, the concentration for half-maximal inhibition (IC50) was found to be 44100 nM.

Consider `CC[C@]1(O)C[C@@H]2CN(CCc3c([nH]c4ccccc34)[C@@](C(=O)OC)(c3cc4c(cc3OC)N(C)[C@H]3[C@@](O)(C(=O)OC)[C@H](OC(C)=O)[C@]5(CC)C=CCN6CC[C@]43[C@@H]65)C2)C1` [VINBLASTINE], for which the IC50 in assay [2] was determined as 21 nM.

Turning to `C=C(Br)C(=O)Nc1cccc(/C=C/C(=O)Nc2ccc(OC(F)(F)F)cc2)c1`, the IC50 in the assay on Jurkat was found to be 30300 nM; in the assay on HeLa it was 29000 nM; with MCF7, 43300 nM; in the assay on CCRF-CEM, 13000 nM; with LoVo, 30300 nM; in assay [1] it was 19300 nM. In addition, in the assay on HT-29, the IC50 is 61200 nM.
